Reference: ChEMBL document CHEMBL2040734, “Benzothiazoles: search for anticancer agents” (2012)

Assays:
Type in all cases: functional
A498 [1] = assay: Cytotoxicity against human A498 cells assessed as cell growth at 10 uM after 48 hrs by sulforhodamine B assay; settings: A498, 48 h, read-out: Activity
In short: (§1)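 NCI-60 five-dose screen. Cells were grown in RPMI 1640 with 5% FBS and 2 mM L-glutamine and preincubated 24 h. Compound (DMSO stock) was tested at 0.01, 0.1, 1, 10 and 100 µM for 48 h at 37 °C. Cells were fixed in situ with cold TCA (final 10%) and stained with 0.4% SRB. A515 was read, and percent growth was calculated against time-zero and control plates.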

PC-3 = assay: Growth inhibition of human PC3 cells after 48 hrs by sulforhodamine B assay; settings: PC-3, 48 h; for CC50: read-out: LC50 (the source's name)
In short: (§2)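 Adherent NCI-60 lines were grown in RPMI 1640 with 5% FBS and 2 mM L-glutamine, plated at 5000–40,000 cells/well and preincubated 24 h. They were then exposed to five concentrations (0.01–100 µM, from a DMSO stock) for 48 h at 37 °C, 5% CO2. Cells were fixed with cold TCA (10% final, 60 min, 4 °C) and stained with 0.4% SRB. Dye was solubilized in 10 mM Tris base and A515 read. GI50 was derived from time-zero, control and treated absorbances.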

SF-268 [2] = assay: Cytotoxicity against human SF268 cells assessed as cell growth at 1 uM after 48 hrs by sulforhodamine B assay; settings: SF-268, 48 h, read-out: Activity
RXF 393 = assay: Cytotoxicity against human RXF393 cells assessed as cell growth at 10 uM after 48 hrs by sulforhodamine B assay; settings: RXF 393, 48 h, read-out: Activity
BT-549 = assay: Cytotoxicity against human BT549 cells assessed as cell growth at 100 uM after 48 hrs by sulforhodamine B assay; settings: BT-549, 48 h, read-out: Activity; in short: as §1
HOP-62 = assay: Cytotoxicity against human HOP62 cells assessed as cell growth at 100 uM after 48 hrs by sulforhodamine B assay; settings: HOP-62, 48 h, read-out: Activity
In short: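 Five-dose NCI panel run at 0.01, 0.1, 1, 10 and 100 µM. Cells were in RPMI 1640 with 5% FBS and 2 mM L-glutamine, seeded at 5000–40,000 cells/well and pre-incubated 24 h. Drug was diluted from a DMSO stock into medium with 50 µg/ml gentamicin. Exposure was 48 h at 37 °C, 5% CO2. Cells were fixed with cold TCA and stained with 0.4% SRB, read at 515 nm. Percent growth came from time-zero, control and test absorbances.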

IGROV-1 = assay: Cytotoxicity against human IGROV1 cells assessed as cell growth at 0.1 uM after 48 hrs by sulforhodamine B assay; settings: IGROV-1, 48 h, read-out: Activity
TK-10 = assay: Cytotoxicity against human TK10 cells assessed as cell growth at 0.1 uM after 48 hrs by sulforhodamine B assay; settings: TK-10, 48 h, read-out: Activity
M14 = assay: Cytotoxicity against human M14 cells assessed as cell growth at 0.01 uM after 48 hrs by sulforhodamine B assay; settings: M14, 48 h, read-out: Activity
UO-31 = assay: Cytotoxicity against human UO31 cells assessed as cell growth at 1 uM after 48 hrs by sulforhodamine B assay; settings: UO-31, 48 h, read-out: Activity
SF-268 [3] = assay: Cytotoxicity against human SF268 cells assessed as cell growth at 10 uM after 48 hrs by sulforhodamine B assay; settings: SF-268, 48 h, read-out: Activity
HL-60(TB) = assay: Cytotoxicity against human HL-60(TB) cells assessed as cell growth at 10 uM after 48 hrs by sulforhodamine B assay; settings: HL-60, 48 h, read-out: Activity
In short: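 NCI five-dose screen on the HL-60(TB) leukaemia line, grown in RPMI 1640 with 5% FBS and 2 mM L-glutamine and plated for 24 h before dosing. DMSO stocks were diluted in medium. Cells were exposed 48 h at 37 °C, then settled cells were fixed in 16% TCA (final) and stained with SRB, absorbance 515 nm. Percent growth = (Ti−Tz)/(C−Tz)×100, or (Ti−Tz)/Tz×100 when Ti<Tz.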

HT-29 = assay: Growth inhibition of human HT-29 cells after 48 hrs by sulforhodamine B assay; settings: HT-29, 48 h; in short: as §2
SF-295 = assay: Cytotoxicity against human SF295 cells assessed as cell growth at 10 '-5 M after 48 hrs by sulforhodamine B assay; settings: SF-295, 48 h, read-out: Activity
OVCAR-3 = assay: Cytotoxicity against human OVCAR3 cells assessed as cell growth at 1 uM after 48 hrs by sulforhodamine B assay; settings: OVCAR-3, 48 h, read-out: Activity
SN12C = assay: Cytotoxicity against human SN12C cells assessed as cell growth at 1 uM after 48 hrs by sulforhodamine B assay; settings: read-out: Activity
A498 [4] = assay: Cytotoxicity against human A498 cells assessed as cell growth at 10 '-5 M after 48 hrs by sulforhodamine B assay; settings: A498, 48 h, read-out: Activity
In short: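 Primary NCI-60 single-dose screen at 10 µM. Cells were grown in RPMI 1640 with 5% FBS and 2 mM L-glutamine and plated 24 h before drug addition. Compound was solubilized in DMSO, then exposed for 48 h at 37 °C under 5% CO2. Cells were TCA-fixed and stained with SRB, and absorbance was read at 515 nm. Growth was expressed relative to time-zero and untreated controls.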

OVCAR-4 = assay: Cytotoxicity against human OVCAR4 cells assessed as cell growth at 10 uM after 48 hrs by sulforhodamine B assay; settings: OVCAR-4, 48 h, read-out: Activity
SK-MEL-28 = assay: Cytotoxicity against human SK-MEL-28 cells assessed as cell growth at 1 uM after 48 hrs by sulforhodamine B assay; settings: SK-MEL-28, 48 h, read-out: Activity
DU-145 = assay: Cytotoxicity against human DU145 cells assessed as cell growth at 0.1 uM after 48 hrs by sulforhodamine B assay; settings: DU-145, 48 h, read-out: Activity; in short: as §1
CCRF-CEM = assay: Cytotoxicity against human CCRF-CEM cells assessed as cell growth at 0.1 uM after 48 hrs by sulforhodamine B assay; settings: read-out: Activity
In short: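 CCRF-CEM suspension leukemia cells in RPMI 1640 with 5% FBS and 2 mM L-glutamine, plated 24 h before dosing. Five concentrations (0.01–100 µM) were applied from a DMSO stock for 48 h at 37 °C. Settled cells were fixed with 80% TCA (final 16%) and stained with SRB, with read-out at 515 nm. Percent growth was derived from time-zero and control absorbances.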

SK-OV-3 = assay: Cytotoxicity against human SKOV3 cells assessed as cell growth at 1 uM after 48 hrs by sulforhodamine B assay; settings: SK-OV-3, 48 h, read-out: Activity
KM12 = assay: Cytotoxicity against human KM12 cells assessed as cell growth at 0.01 uM after 48 hrs by sulforhodamine B assay; settings: KM12, 48 h, read-out: Activity
SK-MEL-2 = assay: Cytotoxicity against human SK-MEL-2 cells assessed as cell growth at 0.01 uM after 48 hrs by sulforhodamine B assay; settings: SK-MEL-2, 48 h, read-out: Activity

Work on `Clc1cccc(Cl)c1Nc1nc2cccc(Cl)c2s1` yielded a growth at 10 µM (A498 [1]) of -97%, a GI50 (PC-3) of 526 nM and a TGI (PC-3) of 2300 nM. It also gave a CC50 (PC-3) of 6810 nM, a growth at 1 µM (SF-268 [2]) of 62% and a growth at 10 µM (RXF 393) of -73%. The growth at 100 µM (BT-549) was -48%, the growth at 100 µM (HOP-62) was -75% and the growth at 0.1 µM (IGROV-1) was 103%. The growth at 0.1 µM (TK-10) was 94%, the growth at 0.01 µM (M14) was 103% and the growth at 1 µM (UO-31) was 26%. For the same compound, the growth at 10 µM (SF-268 [3]) was -87%, the growth at 10 µM (HL-60(TB)) was -47% and the GI50 (HT-29) was 1290 nM. For the same compound, the LC50 (concentration killing 50% of cells) (HT-29) was 6970 nM, the TGI (HT-29) was 2990 nM and the growth at 10 µM (SF-295) was -45.1%. The growth at 1 µM (OVCAR-3) was 50%, the growth at 1 µM (SN12C) was 46% and the growth at 10 µM (A498 [4]) was -53.6%. For the same compound, the growth at 10 µM (OVCAR-4) was -90%, the growth at 1 µM (SK-MEL-28) was 77% and the growth at 0.1 µM (DU-145) was 102%. For the same compound, the growth at 0.1 µM (CCRF-CEM) was 93%, the growth at 1 µM (SK-OV-3) was 86% and the growth at 0.01 µM (KM12) was 99%. It also gave a growth at 0.01 µM (SK-MEL-2) of 98%.
`Cc1ccc2nc(Nc3c(C)cccc3C)sc2c1` was tested, and the growth at 10 µM (A498 [1]) was -1%, the TGI (PC-3) was greater than 100000 nM and the CC50 (PC-3) was greater than 100000 nM. It also gave a growth at 1 µM (SF-268 [2]) of 79%, a growth at 10 µM (RXF 393) of 27% and a growth at 100 µM (BT-549) of 73%. For the same compound, the growth at 100 µM (HOP-62) was 10%, the growth at 0.1 µM (IGROV-1) was 108% and the growth at 0.1 µM (TK-10) was 94%. For the same compound, the growth at 0.01 µM (M14) was 106%, the growth at 1 µM (UO-31) was 73% and the growth at 10 µM (SF-268 [3]) was 64%. It also gave a growth at 10 µM (HL-60(TB)) of 30%, a GI50 (HT-29) of 629 nM and an LC50 (concentration killing 50% of cells) (HT-29) greater than 100000 nM. It also gave a TGI (HT-29) greater than 100000 nM, a growth at 10 µM (SF-295) of 18.9% and a growth at 1 µM (OVCAR-3) of 72%. The growth at 1 µM (SN12C) was 65%, the growth at 10 µM (A498 [4]) was 38% and the growth at 10 µM (OVCAR-4) was 55%. For the same compound, the growth at 1 µM (SK-MEL-28) was 66%, the growth at 0.1 µM (DU-145) was 102% and the growth at 0.1 µM (CCRF-CEM) was 89%. The growth at 1 µM (SK-OV-3) was 91%, the growth at 0.01 µM (KM12) was 101% and the growth at 0.01 µM (SK-MEL-2) was 94%.
